Laboratory results taken from ChEMBL document CHEMBL1122078, “Inhibitors of blood platelet aggregation. Activity of some 1H-benz[de]isoquinolinecarboximidamides on the in vivo blood platelet aggregation induced by collagen” (J Med Chem, 1982).
Values after ≈ are worked out from the molar mass of the structure shown. Values joined by “and” are separate entries in the source; they are usually repeats but may differ in a detail not shown here. Equal values may be shown once.

Assays:
[1] = Aqueous solubility at room temperature; assay type: physicochemical; settings: water; read-out: S
Procedure, shortened: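 Solubility in water, given in mg/mL, determined at room temperature.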

Rattus norvegicus [2] = assay: In vivo inhibition of blood platelet aggregation induced by collagen, intraperitoneal administration; assay type: functional
Procedure, shortened: (§1)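 Male Wistar rats dosed ip at 0.2 mmol/kg/day for 5 days, with a placebo group run in parallel. On day 5 rats were anesthetized with pentobarbitone (40-50 mg/kg ip) and collagen was infused through a cannula in the right common carotid. Blood was taken into EDTA at 60 and 90 s. Platelets were Coulter-counted after thrombo-oil separation. Read-out: rise in circulating platelets versus placebo, at 60 s unless noted.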

Rattus norvegicus [3] = assay: (§2) Compound was tested in the rat after peroral administration for its ability to inhibit the in vivo blood platelet aggregation induced by collagen; assay type: functional
Procedure, shortened: (§3)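 Oral dosing of male Wistar rats at 0.2 mmol/kg/day for 5 days, alongside a placebo group. On day 5 under pentobarbitone anesthesia, collagen was infused via a cannula in the right common carotid artery. EDTA blood samples were taken 60 and 90 s after the start of infusion, and platelets were counted by Coulter counter. Value is the increase in circulating platelets relative to placebo, at 60 s unless stated.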

Rattus norvegicus [4] = assay: (§4) Compound was tested in the rat after intraperitoneal administration for its ability to inhibit the in vivo blood platelet aggregation induced by collagen; Not determined because of toxicity; assay type: functional, organism-based; procedure, shortened: as §1
Rattus norvegicus [5] = assay: Compound was tested in the rat after peroral administration for its ability to inhibit the in vivo blood platelet aggregation induced by collagen,; assay type: organism-based; settings: po; procedure, shortened: as §3
Rattus norvegicus [6] = assay: as §4; assay type: organism-based; settings: ip; procedure, shortened: as §1
Rattus norvegicus [7] = assay: Compound was tested in the rat after intraperitoneal administration for its ability to inhibit the in vivo blood platelet aggregation induced by collagen; assay type: ADME, organism-based; settings: po, in the assay text read “oral” for “intraperitoneal”
Rattus norvegicus [8] = assay: as §2; assay type: ADME, organism-based; settings: po; procedure, shortened: as §3
Rattus norvegicus [9] = assay: Compound was tested in the rat after peroral administration for its ability to inhibit the in vivo blood platelet aggregation induced by collagen; Only at 90s after collagen administration; assay type: organism-based; settings: po; procedure, shortened: as §3

SMILES | solubility [1] [µg/mL] | Increase (Rattus norvegicus [2]) | other results
Cc1ccc2c3c(cccc13)CN(C(=N)NO)C2.Cl | 5000 | 16% and 14% | 
Cl.N/N=C(/N)N1Cc2cccc3cccc(c23)C1 | 10000 |  | 
CN(C)/N=C(/N)N1Cc2cccc3cccc(c23)C1.Cl | 25000 |  | Increase (Rattus norvegicus [3]): -2%
Cl.N=C(N)N1Cc2cccc3cccc(c23)C1 | 10000 | 38% and 28% | 
COc1ccc(NC(=N)N2Cc3cccc4cccc(c34)C2)cc1 | < 5000 | -2% | 
Cl.N/C(=N\O)N1Cc2cccc3cccc(c23)C1 | 4000 | 36% and 23% | 
COc1ccc2c3c1CCCC3CN(C(=N)N)C2.Cl (stereo not given) | 17000 |  | 
CC(C)=N/N=C(\N)N1Cc2cccc3c2C(CCC3)C1.Cl (stereo not given) |  |  | Increase (Rattus norvegicus [4]): Toxic; Increase (Rattus norvegicus [5]): 0%
N/C(=N\c1ccc([N+](=O)[O-])cc1)N1Cc2cccc3c2C(CCC3)C1 (stereo not given) |  |  | Increase (Rattus norvegicus [4]): Toxic; Increase (Rattus norvegicus [5]): -7%
C/N=C(/NC)N1Cc2cccc3cccc(c23)C1 | 25000 (≈ 104 mM) | 1% | 
Cl.N=C(N)N1Cc2cccc3c(Cl)ccc(c23)C1 | 2500 |  | Increase (Rattus norvegicus [6]): Toxic
Cc1ccc2c3c1CCCC3CN(C(=N)NO)C2.Cl (stereo not given) | 18000 | 45% | 
COc1cc2c3c(c1OC)CCCC3CN(C(=N)NO)C2.Cl (stereo not given) | > 50000 |  | 
COc1ccc(NC(=N)N2Cc3cccc4c3C(CCC4)C2)cc1 (stereo not given) | < 3000 |  | Increase (Rattus norvegicus [6]): Toxic; Increase (Rattus norvegicus [8]): 7%
COc1ccc2c3c1CCCC3CN(C(=N)NO)C2.Cl (stereo not given) | 5000 | 70% | Increase (Rattus norvegicus [9]): 8%
Cl.N/C(=N\O)N1Cc2cccc3c(Cl)ccc(c23)C1 | 3000 | 44% and 18% | 
Cl.Cl.N/C(=N\c1ccc(N)cc1)N1Cc2cccc3cccc(c23)C1 | 60000 |  | Increase (Rattus norvegicus [3]): 8%
CC(=O)NC(=N)N1Cc2cccc3cccc(c23)C1.Cl | 35000 | 17% | 
COc1cc2c3c(cccc3c1)CN(C(=N)NO)C2.Cl | 18000 |  | Increase (Rattus norvegicus [3]): -5%

Further lines, with some results ahead:

solubility [1] [µg/mL] | SMILES | Increase (Rattus norvegicus [2]) | other results
20000 (≈ 82.2 mM) | C/N=C(\NC)N1Cc2cccc3c2C(CCC3)C1 (stereo not given) | 2% | 
12000 | Cl.N/C(=N\O)N1Cc2cccc3c2C(CCC3)C1 (stereo not given) | 42% and 23% | 
< 3000 | N#CNC(=N)N1Cc2cccc3c2C(CCC3)C1 (stereo not given) | 1% | 
< 3000 | C/N=C(\N)N1Cc2cccc3c2C(CCC3)C1 (stereo not given) |  | Increase (Rattus norvegicus [3]): 30% and 12%
60000 | Cl.N/N=C(/N)N1Cc2cccc3c2C(CCC3)C1 (stereo not given) |  | 
< 4000 | N=C(Nc1ccc(Cl)cc1)N1Cc2cccc3c2C(CCC3)C1 (stereo not given) |  | Increase (Rattus norvegicus [3]): 7%
< 3000 | N=C(Nc1ccccc1)N1Cc2cccc3c2C(CCC3)C1 (stereo not given) | -11% | 
16000 | Cc1ccc2c3c1CCCC3CN(C(=N)N)C2.Cl (stereo not given) |  | Increase (Rattus norvegicus [6]): Toxic; Increase (Rattus norvegicus [7]): 16%
< 3000 | N=C(Nc1ccc(S(N)(=O)=O)cc1)N1Cc2cccc3c2C(CCC3)C1 (stereo not given) |  | Increase (Rattus norvegicus [3]): 3%
4000 | CN(C)c1ccc(NC(=N)N2Cc3cccc4c3C(CCC4)C2)cc1.Cl (stereo not given) |  | Increase (Rattus norvegicus [3]): 4%
< 3000 | Cl.N=C(Nc1ccc(C(N)=O)cc1)N1Cc2cccc3c2C(CCC3)C1 (stereo not given) |  | Increase (Rattus norvegicus [3]): 7%
60000 | Cl.N=C(N)N1Cc2cccc3c2C(CCC3)C1 (stereo not given) |  | 
< 3000 | Br.N/C(=N\c1ccc(C(=O)O)cc1)N1Cc2cccc3c2C(CCC3)C1 (stereo not given) |  | Increase (Rattus norvegicus [3]): 2%
< 5000 | N/C(=N\c1ccc(N)cc1)N1Cc2cccc3c2C(CCC3)C1 (stereo not given) |  | Increase (Rattus norvegicus [6]): Toxic; Increase (Rattus norvegicus [8]): 8%
